Laboratory results from ChEMBL document CHEMBL4024789, “Neutral Porphyrin Derivative Exerts Anticancer Activity by Targeting Cellular Topoisomerase I (Top1) and Promotes Apoptotic Cell Death without Stabilizing Top1-DNA Cleavage Complexes” (J Med Chem, 2018).
Active and inactive are the calls of the source. The calls are words filed in the database; no cut-off is given here.

How the values were obtained:
Bacteria [1] = assay: Induction of relaxed pBluescript SK(+) DNA intercalation (unknown origin) assessed as negative supercoiling at 50 uM after 15 mins by agarose gel electrophoresis method
Procedure, shortened: (§1)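 Top1 unwinding assay: excess Top1 first relaxes 50 fmol supercoiled pBS (SK+) DNA, then the relaxed DNA is incubated with compound at 50, 100 or 300 μM (m-AMSA and etoposide as references). Negative supercoiling read on agarose gel.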

DNA topoisomerase 1 [2] = molecular target: T1, DNA topoisomerase 1 (Homo sapiens, UniProt P11387); assay: Inhibition of recombinant human topoisomerase-1 expressed in baculovirus infected sf9 cells using supercoiled pBS SK(+) DNA as substrate after 15 mins by ethidium bromide staining based agarose gel electrophoresis method
T1 sequence (P11387 whole entry): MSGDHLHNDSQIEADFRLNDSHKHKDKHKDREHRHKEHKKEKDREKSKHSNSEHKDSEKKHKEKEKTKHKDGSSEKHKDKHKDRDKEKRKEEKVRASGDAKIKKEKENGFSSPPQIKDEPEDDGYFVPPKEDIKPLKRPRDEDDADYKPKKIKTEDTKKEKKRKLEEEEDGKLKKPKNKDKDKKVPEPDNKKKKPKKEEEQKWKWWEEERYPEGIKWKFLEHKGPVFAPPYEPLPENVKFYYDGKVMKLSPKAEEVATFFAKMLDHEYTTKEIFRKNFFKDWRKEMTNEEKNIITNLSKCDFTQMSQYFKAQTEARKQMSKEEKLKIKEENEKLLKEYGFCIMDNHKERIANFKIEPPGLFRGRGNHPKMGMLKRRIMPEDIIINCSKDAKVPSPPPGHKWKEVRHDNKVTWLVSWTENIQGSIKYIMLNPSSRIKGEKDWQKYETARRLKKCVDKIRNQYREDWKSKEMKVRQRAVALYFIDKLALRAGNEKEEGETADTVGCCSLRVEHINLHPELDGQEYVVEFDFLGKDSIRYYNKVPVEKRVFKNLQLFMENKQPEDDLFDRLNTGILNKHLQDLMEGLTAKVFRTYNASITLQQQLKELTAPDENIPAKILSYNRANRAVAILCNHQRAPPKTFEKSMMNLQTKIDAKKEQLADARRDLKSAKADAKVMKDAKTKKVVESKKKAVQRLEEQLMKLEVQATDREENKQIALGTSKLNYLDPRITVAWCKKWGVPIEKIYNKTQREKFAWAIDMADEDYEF
Procedure, shortened: (§2)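 Relaxation assay: 90 fmol supercoiled pBS (SK+) DNA with 30 fmol recombinant Top1 (Sf-9/baculovirus). Compound either preincubated with Top1 for 5 min before DNA addition, or added simultaneously with DNA; then 37 °C for 15 min. Vehicle 2% DMSO. Read on 1% agarose gel. EC50 from mean ± SD of three experiments.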

DNA topoisomerase 1 [3] = molecular target: T1, DNA topoisomerase 1; assay: Inhibition of recombinant human topoisomerase-1 expressed in baculovirus infected sf9 cells using supercoiled pBS SK(+) DNA as substrate preincubated for 5 mins followed by substrate addition measured after 15 mins by ethidium bromide staining based agarose gel electrophoresis method; procedure, shortened: as §2
Bacteria [4] = assay: Induction of relaxed pBluescript SK(+) DNA intercalation (unknown origin) assessed as negative supercoiling at 300 uM after 15 mins by agarose gel electrophoresis method; procedure, shortened: as §1

Compound	Activity (Bacteria [1])	EC50 (DNA topoisomerase 1 [2])	EC50 (DNA topoisomerase 1 [3])	Activity (Bacteria [4])
Brc1ccc(-c2c3nc(c(-c4ccncc4)c4ccc([nH]4)c(-c4ccc(Br)cc4)c4nc(c(-c5ccncc5)c5ccc2[nH]5)C=C4)C=C3)cc1	–	> 50 µM	> 50 µM	–
Brc1ccc(-c2c3nc(c(-c4ccc(Br)cc4)c4ccc([nH]4)c(-c4ccncc4)c4nc(c(-c5ccncc5)c5ccc2[nH]5)C=C4)C=C3)cc1	–	> 50 µM	> 50 µM	–
Brc1ccc(-c2c3nc(c(-c4ccc(-c5ccncc5)cc4)c4ccc([nH]4)c(-c4ccc(Br)cc4)c4nc(c(-c5ccc(-c6ccncc6)cc5)c5ccc2[nH]5)C=C4)C=C3)cc1	–	> 50 µM	> 50 µM	–
C1=Cc2nc1c(-c1ccccc1)c1ccc([nH]1)c(-c1ccccc1)c1nc(c(-c3ccccc3)c3ccc([nH]3)c2-c2ccccc2)C=C1	–	> 50 µM	> 50 µM	–
Nc1ccc(-c2ccc(-c3c4nc(c(-c5ccc(-c6ccc(N)cc6)cc5)c5ccc([nH]5)c(-c5ccncc5)c5nc(c(-c6ccncc6)c6ccc3[nH]6)C=C5)C=C4)cc2)cc1	–	82.8 µM	63.4 µM	–
Brc1ccc(-c2c3nc(c(-c4ccncc4)c4ccc([nH]4)c(-c4ccncc4)c4nc(c(-c5ccncc5)c5ccc2[nH]5)C=C4)C=C3)cc1	–	> 50 µM	> 50 µM	–
C1=Cc2nc1c(-c1ccncc1)c1ccc([nH]1)c(-c1ccncc1)c1nc(c(-c3ccncc3)c3ccc([nH]3)c2-c2ccncc2)C=C1	–	> 50 µM	> 50 µM	–

Now from value to molecule:

Activity (Bacteria [1])	EC50 (DNA topoisomerase 1 [2])	EC50 (DNA topoisomerase 1 [3])	Activity (Bacteria [4])	Compound
Active	–	–	–	COc1cc(NS(C)(=O)=O)ccc1Nc1c2ccccc2nc2ccccc12
–	1.97 µM	1.23 µM	–	CN(C)c1ccc(-c2c3nc(c(-c4ccc(N(C)C)cc4)c4ccc([nH]4)c(-c4ccc(N(C)C)cc4)c4nc(c(-c5ccc(C(=O)O)cc5)c5ccc2[nH]5)C=C4)C=C3)cc1
–	2.02 µM	0.563 µM	–	O=C(O)c1ccc(-c2c3nc(c(-c4ccc(C(=O)O)cc4)c4ccc([nH]4)c(-c4ccc(C(=O)O)cc4)c4nc(c(-c5ccc(C(=O)O)cc5)c5ccc2[nH]5)C=C4)C=C3)cc1
–	–	–	inactive	COc1cc([C@@H]2c3cc4c(cc3[C@@H](O[C@@H]3O[C@@H]5CO[C@@H](C)O[C@H]5[C@H](O)[C@H]3O)[C@H]3COC(=O)[C@H]23)OCO4)cc(OC)c1O
